Laboratory results: ChEMBL document CHEMBL4138303, “Discovery and in Vitro Optimization of 3-Sulfamoylbenzamides as ROMK Inhibitors” (ACS Med Chem Lett, 2018)
Positions count from the first letter of the chain named. Calls of active or inactive are those of the source. The rule behind the calls is not given here.

Experiments:
[1] = Apparent intrinsic clearance in human liver microsomes; format: ADME, microsome; conditions: read-out: CLH(app)
[2] = Octanol-sodium phosphate buffer partition coefficient, log D of the compound at pH 7.4 by shake flask method; format: physicochemical
[3] = target: T1, ATP-sensitive inward rectifier potassium channel 1 (Homo sapiens, UniProt P48048); assay: Inhibition of human ROMK2 expressed in HEK293 cells after 20 mins by Thallos-AM dye based fluorescence assay; format: cell-based
T1 sequence (P48048 whole entry): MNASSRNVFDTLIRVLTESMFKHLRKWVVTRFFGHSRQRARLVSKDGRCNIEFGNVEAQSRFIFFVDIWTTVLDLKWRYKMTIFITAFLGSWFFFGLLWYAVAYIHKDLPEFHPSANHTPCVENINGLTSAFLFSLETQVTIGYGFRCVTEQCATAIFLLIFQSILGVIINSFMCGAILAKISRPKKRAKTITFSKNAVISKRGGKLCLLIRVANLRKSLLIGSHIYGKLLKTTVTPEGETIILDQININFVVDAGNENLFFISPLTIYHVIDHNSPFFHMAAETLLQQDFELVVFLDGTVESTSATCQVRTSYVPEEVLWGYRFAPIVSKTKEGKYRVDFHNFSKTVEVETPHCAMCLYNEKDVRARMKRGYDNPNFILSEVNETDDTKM

[4] = Apparent permeability in MDCK2-LE cells; format: ADME, cell-based, Canis lupus familiaris, MDCK-II; conditions: dog
[5] = target: Voltage-gated inwardly rectifying potassium channel KCNH2 (Homo sapiens, UniProt Q12809); assay: Displacement of fluorescent-labelled dofetilide from human ERG expressed in HEK293 cell membrane homogenates; format: cell membranes
Chain of Voltage-gated inwardly rectifying potassium channel KCNH2 (Q12809 whole entry): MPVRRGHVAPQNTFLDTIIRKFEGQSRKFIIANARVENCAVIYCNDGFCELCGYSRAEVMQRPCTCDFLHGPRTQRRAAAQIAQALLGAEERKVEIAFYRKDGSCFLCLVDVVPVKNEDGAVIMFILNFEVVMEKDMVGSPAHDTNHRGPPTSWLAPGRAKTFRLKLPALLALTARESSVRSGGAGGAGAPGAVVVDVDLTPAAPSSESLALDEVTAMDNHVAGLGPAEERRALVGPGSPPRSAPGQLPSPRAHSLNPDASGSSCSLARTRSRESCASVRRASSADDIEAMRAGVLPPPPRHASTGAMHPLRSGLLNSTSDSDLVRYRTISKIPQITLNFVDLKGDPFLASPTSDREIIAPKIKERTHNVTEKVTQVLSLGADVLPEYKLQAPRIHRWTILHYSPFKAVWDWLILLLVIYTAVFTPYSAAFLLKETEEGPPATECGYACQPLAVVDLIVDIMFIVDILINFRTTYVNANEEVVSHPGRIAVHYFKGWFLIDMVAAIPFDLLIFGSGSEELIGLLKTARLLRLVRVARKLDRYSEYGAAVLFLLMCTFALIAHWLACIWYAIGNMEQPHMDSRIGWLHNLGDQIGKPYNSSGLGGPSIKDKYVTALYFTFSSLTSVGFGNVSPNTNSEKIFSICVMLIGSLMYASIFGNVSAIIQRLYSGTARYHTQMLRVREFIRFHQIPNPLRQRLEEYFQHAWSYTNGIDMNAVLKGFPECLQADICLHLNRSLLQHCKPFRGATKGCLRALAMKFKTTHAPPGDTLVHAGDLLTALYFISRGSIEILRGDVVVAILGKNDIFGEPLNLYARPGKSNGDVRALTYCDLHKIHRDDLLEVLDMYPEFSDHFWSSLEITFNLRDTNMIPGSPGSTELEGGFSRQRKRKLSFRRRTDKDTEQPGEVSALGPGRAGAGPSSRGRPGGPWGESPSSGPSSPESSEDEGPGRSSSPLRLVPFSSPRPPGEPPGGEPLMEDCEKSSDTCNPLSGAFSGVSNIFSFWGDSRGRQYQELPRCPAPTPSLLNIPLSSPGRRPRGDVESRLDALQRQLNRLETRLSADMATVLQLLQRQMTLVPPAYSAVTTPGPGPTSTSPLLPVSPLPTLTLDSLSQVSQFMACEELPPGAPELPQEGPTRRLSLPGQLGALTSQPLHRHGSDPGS
Method in brief: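 Ki from displacement of a fluorescently labelled dofetilide derivative from membrane homogenates of HEK-293 cells stably expressing hERG (Kv11.1).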

[6] = target: T2, ATP-sensitive inward rectifier potassium channel 1 (Rattus norvegicus) (UniProt P35560); assay: Inhibition of rat ROMK2 expressed in HEK293 cells at -75 mV holding potential by whole cell patch clamp method; format: cell-based
T2 sequence (whole entry): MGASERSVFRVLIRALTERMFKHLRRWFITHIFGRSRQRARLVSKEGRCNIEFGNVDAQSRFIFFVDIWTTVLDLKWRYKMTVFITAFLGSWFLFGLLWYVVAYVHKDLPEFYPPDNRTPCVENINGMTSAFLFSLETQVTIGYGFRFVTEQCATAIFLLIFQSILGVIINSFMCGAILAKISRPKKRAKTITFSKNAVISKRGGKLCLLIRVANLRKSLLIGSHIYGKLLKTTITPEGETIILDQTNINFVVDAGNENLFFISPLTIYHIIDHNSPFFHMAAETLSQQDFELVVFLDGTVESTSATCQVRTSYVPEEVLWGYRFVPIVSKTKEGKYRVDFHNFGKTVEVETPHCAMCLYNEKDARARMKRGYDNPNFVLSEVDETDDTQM

[7] = target: T3, ATP-sensitive inward rectifier potassium channel 1 (Rattus norvegicus, UniProt P35560); assay: Inhibition of rat ROMK1 expressed in HEK293 cells after 20 mins by Thallos-AM dye based fluorescence assay; format: cell-based
T3 sequence (P35560 whole entry): T2 sequence (whole entry)
Method in brief: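 Thallium (Tl+) flux assay against rat ROMK1, with concentration-response testing up to 30 µM. IC50 values are geometric means of n≥3 replicates unless otherwise indicated and are also reported as pIC50±SD.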

[8] = target: T1, ATP-sensitive inward rectifier potassium channel 1; assay: (§1) Inhibition of human ROMK1 expressed in HEK293 cells after 20 mins by Thallos-AM dye based fluorescence assay; format: cell-based
Method in brief: (§2)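 Tl+ flux assay on human or rat ROMK1, run as concentration-response. IC50 is the geometric mean of n≥3 replicates, also given as pIC50±SD. Rat ROMK1 testing went up to 30 µM.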

[9] = target: T4, ATP-sensitive inward rectifier potassium channel 1 (Homo sapiens) (UniProt P48048); assay: as §1; format: cell-based; method in brief: as §2
T4 sequence (whole entry): T1 sequence (P48048 whole entry)

[10] = target: T1, ATP-sensitive inward rectifier potassium channel 1; assay: Inhibition of human ROMK1 expressed in HEK293 cells at -75 mV holding potential by whole cell patch clamp method; format: cell-based
Method in brief: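 Whole-cell patch clamp on human ROMK1. IC50 comes from a global fit to a five-point concentration-response curve with n≥4 per concentration, reported with 95% CI.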

[11] = tested on: T5, ATP-sensitive inward rectifier potassium channel 1 (Homo sapiens), P48048 [K80M]; assay: Inhibition of human Kir1.1 K80M mutant expressed in HEK293 cells at 100 to 300 nM at -75 mV holding potential by whole cell patch clamp method; format: cell-based
T5 sequence (whole entry): T1 sequence (P48048 whole entry) with K80M
Method in brief: (§3)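 Whole-cell currents were recorded under voltage clamp in HEK293 cells transiently expressing human ROMK K80M or the human ROMK K80M/N171D double mutant.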

[12] = tested on: T6, ATP-sensitive inward rectifier potassium channel 1 (Homo sapiens), P48048 [N171D]; assay: Inhibition of human Kir1.1 N171D mutant expressed in HEK293 cells at 100 to 300 nM at -75 mV holding potential by whole cell patch clamp method; format: cell-based; method in brief: as §3
T6 sequence (whole entry): T1 sequence (P48048 whole entry) with N171D

[13] = target: T7, ATP-sensitive inward rectifier potassium channel 10 (Homo sapiens) (UniProt P78508); assay: Inhibition of Kir4.1 (unknown origin) expressed in CHO cells at 10 uM at -75 mV holding potential by whole cell patch clamp method relative to control; format: cell-based
T7 sequence (whole entry): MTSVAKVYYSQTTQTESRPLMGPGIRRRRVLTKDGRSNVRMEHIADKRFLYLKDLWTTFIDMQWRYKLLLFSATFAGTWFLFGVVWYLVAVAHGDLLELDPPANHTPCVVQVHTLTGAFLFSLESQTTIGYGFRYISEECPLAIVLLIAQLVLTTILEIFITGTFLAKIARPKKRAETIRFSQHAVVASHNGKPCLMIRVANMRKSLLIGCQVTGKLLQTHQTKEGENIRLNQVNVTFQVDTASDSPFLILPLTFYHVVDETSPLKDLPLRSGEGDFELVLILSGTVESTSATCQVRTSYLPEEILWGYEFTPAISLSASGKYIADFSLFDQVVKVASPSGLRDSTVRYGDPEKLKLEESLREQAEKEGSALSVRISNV
Method in brief: (§4)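 Whole-cell patch-clamp recordings in CHO cells stably expressing either Kir2.1 or Kir4.1.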

[14] = target: T8, Kir2.1 (inward rectifier potassium channel 2) (Homo sapiens, UniProt P63252); assay: Inhibition of Kir2.1 (unknown origin) expressed in CHO cells at 10 uM at -75 mV holding potential by whole cell patch clamp method relative to control; format: cell-based; conditions: CHO cells expressing Kir2.1; method in brief: as §4
T8 sequence (P63252 whole entry): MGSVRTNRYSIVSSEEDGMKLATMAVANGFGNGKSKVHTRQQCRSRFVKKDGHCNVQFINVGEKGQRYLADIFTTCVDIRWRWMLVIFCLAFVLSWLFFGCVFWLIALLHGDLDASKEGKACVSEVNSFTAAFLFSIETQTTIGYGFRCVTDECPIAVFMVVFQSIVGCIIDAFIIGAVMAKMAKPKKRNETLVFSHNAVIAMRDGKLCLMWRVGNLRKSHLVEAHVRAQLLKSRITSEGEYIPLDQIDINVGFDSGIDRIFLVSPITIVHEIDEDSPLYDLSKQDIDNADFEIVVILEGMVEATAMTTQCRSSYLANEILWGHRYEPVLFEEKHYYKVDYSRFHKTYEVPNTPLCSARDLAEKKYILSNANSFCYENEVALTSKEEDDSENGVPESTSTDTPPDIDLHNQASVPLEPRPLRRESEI

[15] = octanol/sodium phosphate buffer, read-out: logD

Cc1ccc(NS(=O)(=O)c2cc(C(=O)NCc3nc(C)no3)ccc2C)cc1
CLint scaled [1]: 30 mL/min/kg
logD [2, 15]: 2.7
IC50 [3]: 440 nM
Papp ([4]; MDCK, read-out: Papp): 20 ×10⁻⁶ cm/s
Ki [5]: > 40000 nM

Cc1ccc(C(=O)NCc2cn(C)nn2)cc1S(=O)(=O)Nc1ccc(Cl)cc1
CLint scaled [1]: < 9 mL/min/kg
logD [2, 15]: 2.9
IC50 [3]: 86 nM
Papp ([4]; MDCK, read-out: Papp): 19 ×10⁻⁶ cm/s
Ki [5]: > 40000 nM

Cc1ccc(C(=O)NCc2cn(C)nn2)cc1S(=O)(=O)Nc1ccc(-c2ccno2)cc1
CLint scaled [1]: < 8 mL/min/kg
logD [2, 15]: 2.4
inhibition [6]: inactive
IC50 [7]: > 30000 nM
IC50 [3]: 280 nM
IC50 ([8]; read-out: IC50): 1040 nM
IC50 ([8]; read-out: pIC50 (converted)): 1260 nM
inhibition [9]: Dose-dependent effect
Papp ([4]; MDCK, read-out: Papp): 12 ×10⁻⁶ cm/s
Ki [5]: > 40000 nM
IC50 [10]: 104 nM

COc1ccc(C(=O)NC(C)c2cnn(C)n2)cc1S(=O)(=O)Nc1ccc(Cl)cc1 (single isomer, unassigned; (-)) [listing 1 of 2 here]
CLint scaled [1]: < 8 mL/min/kg
logD [2, 15]: 2.6
IC50 [7]: > 30000 nM
IC50 [3]: 160 nM
IC50 ([8]; read-out: IC50): 391 nM
Papp ([4]; MDCK, read-out: Papp): 16 ×10⁻⁶ cm/s
Ki [5]: 28000 nM
IC50 [10]: 61 nM

COc1ccc(C(=O)NC(C)c2cnn(C)n2)cc1S(=O)(=O)Nc1ccc(Cl)cc1 (single isomer, unassigned; (+))
logD ([2]; octanol/water): 2.7
IC50 [3]: 13000 nM
Papp ([4]; mdck-ii): 11 ×10⁻⁶ cm/s
Ki [5]: > 40000 nM

Cc1noc(CNC(=O)c2ccc(C)c(S(=O)(=O)Nc3ccc(-c4cnco4)cc3)c2)n1
CLint scaled [1]: 69 mL/min/kg
logD [2, 15]: 2.2
IC50 [3]: 35 nM
Papp ([4]; MDCK, read-out: Papp): 10 ×10⁻⁶ cm/s
Ki [5]: > 40000 nM

O=[N+]([O-])c1ccc2nc(COCc3nc4ccc([N+](=O)[O-])cc4[nH]3)[nH]c2c1
IC50 [7]: 420 nM
IC50 ([8]; read-out: IC50): 744 nM

Cc1noc(CNC(=O)c2ccc(C)c(S(=O)(=O)Nc3ccc(-c4ccno4)cc3)c2)n1
CLint scaled [1]: 25 mL/min/kg
logD [2, 15]: 2.3
IC50 [3]: 110 nM
Papp ([4]; MDCK, read-out: Papp): 6 ×10⁻⁶ cm/s
Ki [5]: > 40000 nM

COc1ccc(C(=O)NC(C)c2cnn(C)n2)cc1S(=O)(=O)Nc1ccc(Cl)cc1 (single isomer, unassigned; (-)) [listing 2 of 2 here]
inhibition [11]: Active
inhibition [6]: inactive
inhibition [9]: Dose-dependent effect
inhibition [12]: Active

Cc1ccc(NS(=O)(=O)c2cccc(C(=O)NCc3nc(C)no3)c2)cc1
CLint scaled [1]: 9 mL/min/kg
logD [2, 15]: 2.3
IC50 [3]: 17000 nM
Papp ([4]; MDCK, read-out: Papp): 22 ×10⁻⁶ cm/s
Ki [5]: > 40000 nM

COc1ccc(C(=O)NCc2nc(C)no2)cc1S(=O)(=O)Nc1ccc(C)cc1
CLint scaled [1]: 10 mL/min/kg
logD [2, 15]: 2.3
IC50 [3]: 1300 nM
Papp ([4]; MDCK, read-out: Papp): 8 ×10⁻⁶ cm/s
Ki [5]: > 40000 nM

Cc1ccc(NS(=O)(=O)c2cc(C(=O)NCc3cccnc3)ccc2C)cc1
inhibition [13]: 19%
CLint scaled [1]: 120 mL/min/kg
logD [2, 15]: 3
inhibition at 10 µM [14]: 13%
IC50 [3]: 6500 nM
Papp ([4]; MDCK, read-out: Papp): 15 ×10⁻⁶ cm/s
Ki [5]: > 40000 nM

Cc1noc(CNC(=O)c2ccc(C)c(S(=O)(=O)Nc3ccc(Cl)cc3)c2)n1
CLint scaled [1]: 35 mL/min/kg
logD [2, 15]: 3
IC50 [7]: > 30000 nM
IC50 [3]: 85 nM
IC50 ([8]; read-out: IC50): 777 nM
inhibition [9]: Dose-dependent effect
Papp ([4]; MDCK, read-out: Papp): 19 ×10⁻⁶ cm/s
Ki [5]: > 40000 nM
IC50 [10]: 62 nM
